Test results reported in ChEMBL document CHEMBL4823286, “Synthesis and evaluation of novel 2,4-diaminopyrimidines bearing a sulfoxide moiety as anaplastic lymphoma kinase (ALK) inhibition agents” (Bioorg Med Chem Lett, 2021).
Activity calls are given as the source filed them. The calls are words filed in the database; no cut-off is given here.

Columns and labels:
NCI-H2228 [1] = assay: Induction of apoptosis in human NCI-H2228 cells assessed as late apoptotic cells at 5 nM measured after 48 hrs by Annexin V-FITC/PI staining based flow cytometry assay (reference value: 0.23%); assay type: functional
In short: (§1)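 After 24 h or 48 h exposure (5, 25, 50 nM; DMSO 0.01% control), NCI-H2228 cells were harvested, double-stained with Annexin V-FITC and PI and run on flow cytometry. Stage percentages quantified by software; three experiments, representative shown.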

NCI-H2228 [2] = assay: Induction of apoptosis in human NCI-H2228 cells assessed as viable cells at 5 nM measured after 24 hrs by Annexin V-FITC.PI staining based flow cytometry assay (reference value: 95.6%); assay type: functional; details: read-out: Activity; in short: as §1
NCI-H2228 [3] = assay: Induction of apoptosis in human NCI-H2228 cells assessed as necrotic cells at 50 nM measured after 48 hrs by Annexin V-FITC/PI staining based flow cytometry assay (reference value: 2.88%); assay type: functional; in short: as §1
NCI-H2228 [4] = assay: Induction of apoptosis in human NCI-H2228 cells assessed as viable cells at 5 nM measured after 48 hrs by Annexin V-FITC/PI staining based flow cytometry assay (reference value: 95.3%); assay type: functional; details: read-out: Activity; in short: as §1
NCI-H2228 [5] = assay: Cell cycle arrest in human NCI-H2228 cells assessed as accumulation of cells in S phase at 20 nM measured after 24 hrs by PI staining based flow cytometry method (reference value: 30%); assay type: functional
In short: (§2)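 NCI-H2228 cells exposed to 20 nM for 0, 12, 24 or 48 h, stained with PI and analysed by flow cytometry for G0/G1, S and G2/M fractions. Phase percentages quantified by analysis software; three independent experiments, representative run shown.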

NCI-H2228 [6] = assay: Induction of apoptosis in human NCI-H2228 cells assessed as late apoptotic cells at 25 nM measured after 48 hrs by Annexin V-FITC/PI staining based flow cytometry assay (reference value: 0.23%); assay type: functional; in short: as §1
NCI-H2228 [7] = assay: Induction of apoptosis in human NCI-H2228 cells assessed as late apoptotic cells at 50 nM measured after 24 hrs by Annexin V-FITC/PI staining based flow cytometry assay (reference value: 2.02%); assay type: functional; in short: as §1
NCI-H2228 [8] = assay: Cell cycle arrest in human NCI-H2228 cells assessed as accumulation of cells in G1 phase at 20 nM measured after 24 hrs by PI staining based flow cytometry method (reference value: 67.77%); assay type: functional; in short: as §2
NCI-H2228 [9] = assay: Induction of apoptosis in human NCI-H2228 cells assessed as early apoptotic cells at 25 nM measured after 48 hrs by Annexin V-FITC/PI staining based flow cytometry assay (reference value: 1.58%); assay type: functional; in short: as §1
NCI-H2228 [10] = assay: Induction of apoptosis in human NCI-H2228 cells assessed as early apoptotic cells at 5 nM measured after 24 hrs by Annexin V-FITC/PI staining based flow cytometry assay (reference value: 2.18%); assay type: functional; in short: as §1
NCI-H2228 [11] = assay: Induction of apoptosis in human NCI-H2228 cells assessed as viable cells at 25 nM measured after 24 hrs by Annexin V-FITC/PI staining based flow cytometry assay (reference value: 95.6%); assay type: functional; details: read-out: Activity; in short: as §1
NCI-H2228 [12] = assay: Cell cycle arrest in human NCI-H2228 cells assessed as accumulation of cells in G1 phase at 20 nM measured after 12 hrs by PI staining based flow cytometry method (reference value: 67.77%); assay type: functional; in short: as §2
NCI-H2228 [13] = assay: Antiproliferative activity against human NCI-H2228 cells assessed as inhibition of cell proliferation measured by CCK8 assay; assay type: functional, cell-based
In short: (§3)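 Cell proliferation inhibition; IC50 given as mean ± SD of three independent experiments.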

NCI-H2228 [14] = assay: Induction of apoptosis in human NCI-H2228 cells assessed as necrotic cells at 25 nM measured after 48 hrs by Annexin V-FITC/PI staining based flow cytometry assay (reference value: 2.88%); assay type: functional; in short: as §1
NCI-H2228 [15] = assay: Cell cycle arrest in human NCI-H2228 cells assessed as accumulation of cells in S phase at 20 nM measured after 12 hrs by PI staining based flow cytometry method (reference value: 30%); assay type: functional; in short: as §2
NCI-H2228 [16] = assay: Induction of apoptosis in human NCI-H2228 cells assessed as nuclear pyknosis at 5 to 50 nM measured after 48 hrs by Hoechst 33342 staining based flourescence microscopy method; assay type: functional, cell-based; details: dose 5-50 nM
In short: (§4)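 Nuclear morphology: NCI-H2228 cells treated 48 h at 5, 25 and 50 nM, stained with Hoechst 33342, imaged on an inverted fluorescence microscope. Performed three times, representative images shown.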

NCI-H2228 [17] = assay: Induction of apoptosis in human NCI-H2228 cells assessed as nuclear fragmentation at 5 to 50 nM measured after 48 hrs by Hoechst 33342 staining based flourescence microscopy method; assay type: functional, cell-based; details: dose 5-50 nM; in short: as §4
NCI-H2228 [18] = assay: Cell cycle arrest in human NCI-H2228 cells assessed as accumulation of cells in G2/M phase at 20 nM measured after 24 hrs by PI staining based flow cytometry method (reference value: 2.23%); assay type: functional; in short: as §2
NCI-H2228 [19] = assay: Induction of apoptosis in human NCI-H2228 cells assessed as early apoptotic cells at 50 nM measured after 48 hrs by Annexin V-FITC/PI staining based flow cytometry assay (reference value: 1.58%); assay type: functional; in short: as §1
NCI-H2228 [20] = assay: Cell cycle arrest in human NCI-H2228 cells assessed as accumulation of cells in G2/M phase at 20 nM measured after 48 hrs by PI staining based flow cytometry method (reference value: 2.23%); assay type: functional; in short: as §2
NCI-H2228 [21] = assay: Induction of apoptosis in human NCI-H2228 cells assessed as necrotic cells at 5 nM measured after 24 hrs by Annexin V-FITC/PI staining based flow cytometry assay (reference value: 0.21%); assay type: functional; in short: as §1
NCI-H2228 [22] = assay: Induction of apoptosis in human NCI-H2228 cells assessed as viable cells at 50 nM measured after 48 hrs by Annexin V-FITC/PI staining based flow cytometry assay (reference value: 95.3%); assay type: functional; details: read-out: Activity; in short: as §1
NCI-H2228 [23] = assay: Cell cycle arrest in human NCI-H2228 cells assessed as downregulation of CDK4 protein expression at 20 nM measured after 12 to 48 hrs by western blot assay; assay type: functional, cell-based; details: time 12-48 hrs
In short: (§5)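 Western blot of cell-cycle regulatory proteins in NCI-H2228 cells held at 20 nM for 0, 12, 24 or 48 h. Performed three times, representative blot shown.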

NCI-H2228 [24] = assay: Induction of apoptosis in human NCI-H2228 cells assessed as early apoptotic cells at 25 nM measured after 24 hrs by Annexin V-FITC/PI staining based flow cytometry assay (reference value: 2.18%); assay type: functional; in short: as §1
NCI-H2228 [25] = assay: Induction of apoptosis in human NCI-H2228 cells assessed as late apoptotic cells at 5 nM measured after 24 hrs by Annexin V-FITC/PI staining based flow cytometry assay (reference value: 2.02%); assay type: functional; in short: as §1
NCI-H2228 [26] = assay: Cell cycle arrest in human NCI-H2228 cells assessed as accumulation of cells in S phase at 20 nM measured after 48 hrs by PI staining based flow cytometry method (reference value: 30%); assay type: functional; in short: as §2
BaF3 = assay: Antiproliferative activity against mouse BaF3 cells overexpressing ALK assessed as inhibition of cell proliferation measured by CCK8 assay; assay type: functional, cell-based; in short: as §3
NCI-H2228 [27] = assay: Induction of apoptosis in human NCI-H2228 cells assessed as necrotic cells at 50 nM measured after 24 hrs by Annexin V-FITC/PI staining based flow cytometry assay (reference value: 0.21%); assay type: functional; in short: as §1
NCI-H2228 [28] = assay: Induction of apoptosis in human NCI-H2228 cells assessed as viable cells at 50 nM measured after 24 hrs by Annexin V-FITC/PI staining based flow cytometry assay (reference value: 95.6%); assay type: functional; details: read-out: Activity; in short: as §1
NCI-H2228 [29] = assay: Inhibition of cell migration in human NCI-H2228 cells assessed as reduction in wound closure at 25 nM measured after 12 to 24 hrs by wound healing assay based phase contrast microscopy method; assay type: functional; details: time 12-24 hrs
In short: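 Wound-closure migration: NCI-H2228 cells kept in 1640 medium containing compound for 12 h or 24 h, photographed by phase contrast microscopy (4× objective); untreated control for comparison. Three experiments.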

NCI-H2228 [30] = assay: Induction of apoptosis in human NCI-H2228 cells assessed as early apoptotic cells at 5 nM measured after 48 hrs by Annexin V-FITC/PI staining based flow cytometry assay (reference value: 1.58%); assay type: functional; in short: as §1
NCI-H2228 [31] = assay: Cell cycle arrest in human NCI-H2228 cells assessed as accumulation of cells in G2/M phase at 20 nM measured after 12 hrs by PI staining based flow cytometry method (reference value: 2.23%); assay type: functional; in short: as §2
NCI-H2228 [32] = assay: Induction of apoptosis in human NCI-H2228 cells assessed as early apoptotic cells at 50 nM measured after 24 hrs by Annexin V-FITC/PI staining based flow cytometry assay (reference value: 2.18%); assay type: functional; in short: as §1
NCI-H2228 [33] = assay: Induction of apoptosis in human NCI-H2228 cells assessed as late apoptotic cells at 50 nM measured after 48 hrs by Annexin V-FITC/PI staining based flow cytometry assay (reference value: 0.23%); assay type: functional; in short: as §1
NCI-H2228 [34] = assay: Induction of apoptosis in human NCI-H2228 cells assessed as necrotic cells at 25 nM measured after 24 hrs by Annexin V-FITC/PI staining based flow cytometry assay (reference value: 0.21%); assay type: functional; in short: as §1
NCI-H2228 [35] = assay: Induction of apoptosis in human NCI-H2228 cells assessed as late apoptotic cells at 25 nM measured after 24 hrs by Annexin V-FITC/PI staining based flow cytometry assay (reference value: 2.02%); assay type: functional; in short: as §1
NCI-H2228 [36] = assay: Cell cycle arrest in human NCI-H2228 cells assessed as accumulation of cells in G1 phase at 20 nM measured after 48 hrs by PI staining based flow cytometry method (reference value: 67.77%); assay type: functional; in short: as §2
NCI-H2228 [37] = assay: Induction of apoptosis in human NCI-H2228 cells assessed as induction of mitochondrial membrane potential collapse at 5 to 50 nM measured after 24 hrs by JC-1 probe based flourescence microscopy; assay type: functional, cell-based; details: dose 5-50 nM
In short: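 JC-1 read of mitochondrial membrane potential: NCI-H2228 cells given 5, 25 or 50 nM, or DMSO 0.01%, for 24 h, then probe-loaded 30 min and viewed by fluorescence microscopy for red aggregate versus green monomer signal. Three experiments.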

NCI-H2228 [38] = assay: Induction of apoptosis in human NCI-H2228 cells assessed as viable cells at 25 nM measured after 48 hrs by Annexin V-FITC/PI staining based flow cytometry assay (reference value: 95.3%); assay type: functional; details: read-out: Activity; in short: as §1
NCI-H2228 [39] = assay: Induction of apoptosis in human NCI-H2228 cells assessed as necrotic cells at 5 nM measured after 48 hrs by Annexin V-FITC/PI staining based flow cytometry assay (reference value: 2.88%); assay type: functional; in short: as §1
NCI-H2228 [40] = assay: Cell cycle arrest in human NCI-H2228 cells assessed as downregulation of Cyclin D1 protein expression at 20 nM measured after 12 to 48 hrs by western blot assay; assay type: functional, cell-based; details: time 12-48 hrs; in short: as §5

IC50 (NCI-H2228 [13]): 24.4 nM
IC50 (BaF3): 8.11 nM
Structure (SMILES): CCC(=O)Nc1cc(Nc2ncc(Cl)c(Nc3ccc(F)cc3[S+]([O-])CC)n2)c(OC)cc1N1CCN(C)CC1 (stereo unspecified)
Activity (NCI-H2228 [1]): 14.1%
viability at 0.005 µM (NCI-H2228 [2]): 83.2%
Activity (NCI-H2228 [3]): 4.55%
viability at 0.005 µM (NCI-H2228 [4]): 77%
Activity (NCI-H2228 [5]): 10.21%
Activity (NCI-H2228 [6]): 37.1%
Activity (NCI-H2228 [7]): 5.14%
Activity (NCI-H2228 [8]): 82.13%
Activity (NCI-H2228 [9]): 19.9%
Activity (NCI-H2228 [10]): 9.56%
viability at 0.025 µM (NCI-H2228 [11]): 76.3%
Activity (NCI-H2228 [12]): 71.23%
Activity (NCI-H2228 [14]): 0.22%
Activity (NCI-H2228 [15]): 20.22%
Activity (NCI-H2228 [16]): Active
Activity (NCI-H2228 [17]): Active
Activity (NCI-H2228 [18]): 7.16%
Activity (NCI-H2228 [19]): 7.9%
Activity (NCI-H2228 [20]): 3.41%
Activity (NCI-H2228 [21]): 0.17%
viability at 0.05 µM (NCI-H2228 [22]): 10.1%
Activity (NCI-H2228 [23]): Active
Activity (NCI-H2228 [24]): 13.9%
Activity (NCI-H2228 [25]): 7.02%
Activity (NCI-H2228 [26]): 10.1%
Activity (NCI-H2228 [27]): 0.47%
viability at 0.05 µM (NCI-H2228 [28]): 76.1%
Activity (NCI-H2228 [29]): Active
Activity (NCI-H2228 [30]): 8.19%
Activity (NCI-H2228 [31]): 8.55%
Activity (NCI-H2228 [32]): 18.3%
Activity (NCI-H2228 [33]): 77.5%
Activity (NCI-H2228 [34]): 0.17%
Activity (NCI-H2228 [35]): 9.63%
Activity (NCI-H2228 [36]): 86.49%
Activity (NCI-H2228 [37]): Active
viability at 0.025 µM (NCI-H2228 [38]): 42.8%
Activity (NCI-H2228 [39]): 0.69%
Activity (NCI-H2228 [40]): Active
